Results: ChEMBL document CHEMBL3739334, “Spiroindole Alkaloids and Spiroditerpenoids from Aspergillus duricaulis and Their Potential Neuroprotective Effects” (J Nat Prod, 2015)

Columns and labels:
[1] = molecular target: T1, Amyloid-beta precursor protein (Homo sapiens, UniProt P05067); assay: Inhibition of amyloid beta (1 to 42 residues) (unknown origin) aggregation after 24 hrs by thioflavin T assay
In short: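 Aβ1−42 was dissolved in DMSO as a 1 mg/mL stock, then incubated at 20 μM with a range of sample concentrations for 24 h at 37 °C. Thioflavin T was added to 3 μM, and fluorescence was read 30 min later (ex 442 nm, em 485 nm). Aβ alone served as control. Run in triplicate; IC50 is the mean.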

[2] = molecular target: T1, Amyloid-beta precursor protein; assay: Inhibition of amyloid beta (1 to 42 residues) (unknown origin) aggregation at 100 uM after 24 hrs by thioflavin T assay
[3] = Cytotoxicity against rat PC12 cells; format: cell-based; conditions: pc-12

T1 sequence (P05067 whole entry, the tested form may be a part): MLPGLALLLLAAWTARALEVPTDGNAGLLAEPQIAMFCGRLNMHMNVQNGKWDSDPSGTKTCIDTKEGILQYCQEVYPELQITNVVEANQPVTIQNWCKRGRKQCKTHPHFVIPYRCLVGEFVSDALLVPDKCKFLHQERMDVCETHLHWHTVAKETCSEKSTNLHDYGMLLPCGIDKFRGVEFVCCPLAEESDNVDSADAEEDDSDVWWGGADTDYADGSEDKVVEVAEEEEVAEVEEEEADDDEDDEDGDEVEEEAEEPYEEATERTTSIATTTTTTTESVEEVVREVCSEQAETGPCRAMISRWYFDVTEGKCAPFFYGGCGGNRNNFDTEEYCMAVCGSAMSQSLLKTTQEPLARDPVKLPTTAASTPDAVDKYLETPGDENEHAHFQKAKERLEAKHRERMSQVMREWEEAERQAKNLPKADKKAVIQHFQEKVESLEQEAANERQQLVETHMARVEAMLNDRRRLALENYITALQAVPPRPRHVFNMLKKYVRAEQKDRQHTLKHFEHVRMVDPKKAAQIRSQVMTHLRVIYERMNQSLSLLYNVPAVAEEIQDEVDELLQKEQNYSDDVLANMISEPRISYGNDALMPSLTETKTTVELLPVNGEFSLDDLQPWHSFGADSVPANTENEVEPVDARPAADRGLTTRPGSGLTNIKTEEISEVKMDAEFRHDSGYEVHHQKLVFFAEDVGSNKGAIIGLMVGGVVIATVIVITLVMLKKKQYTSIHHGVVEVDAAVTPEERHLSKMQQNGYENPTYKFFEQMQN

Row | IC50 [1] [µM] | inhibition [2] [%] | SMILES | Activity [3]
1 | > 300 |  | C[C@@H]1C[C@@]23C[C@H]4C(C)(C)[C@@]5(C[C@]4(CN2C1=O)NC3=O)C(=O)Nc1c5ccc2c1OC=CC(C)(C)O2 | 
2 | 204 | 30 | C[C@H]1CN2C[C@]34C[C@@]5(C(=O)Nc6c5ccc5c6C=CC(C)(C)O5)C(C)(C)[C@@H]3C[C@@]2(C1)C(=O)N4C | Toxic
3 | > 300 |  | CC1(C)C=Cc2cc(C(=O)O)ccc2O1 | 
4 | 187 | 30 | CN1C(=O)[C@@]23CCC(=O)N2C[C@@]12C[C@@]1(C(=O)Nc4c1ccc1c4C=CC(C)(C)O1)C(C)(C)[C@@H]2C3 | 
5 | 244 | 30 | C[C@@H]1C[C@@]23C[C@H]4C(C)(C)[C@@]5(C[C@]4(CN2C1=O)NC3=O)C(=O)Nc1c5ccc2c1C=CC(C)(C)O2 | 
6 | 71.9 |  | O=C(/C=C/c1ccc(O)c(O)c1)O[C@H](Cc1ccc(O)c(O)c1)C(=O)O [ROSMARINIC ACID] | 
7 | > 300 |  | C[C@@H]1C[C@@]23C[C@H]4C(C)(C)[C@@]5(C[C@]4(CN2C1=O)N(C)C3=O)C(=O)Nc1c5ccc2c1OC=CC(C)(C)O2 | 
8 | > 300 |  | CC1=CC[C@@H]2[C@@]3(C)[C@@H](O)CC(=O)OC(C)(C)[C@@H]3CC[C@@]2(C)[C@]12Cc1c(c(C)c(C)oc1=O)O2 | 
9 | > 300 |  | CC(=O)O[C@H]1CC(=O)OC(C)(C)[C@@H]2CC[C@]3(C)[C@H](CC=C(C)[C@@]34C[C@]3(OC(C)=C(C)C3=O)C(=O)O4)[C@@]12C | 
10 | 269 | 30 | C[C@H]1CN2C[C@]34C[C@@]5(C(=O)Nc6c5ccc5c6OC=CC(C)(C)O5)C(C)(C)[C@@H]3C[C@@]2(C1)C(=O)N4C | 
11 | > 300 |  | CC1=CC[C@@H]2[C@@]3(C)C=CC(=O)OC(C)(C)[C@@H]3CC[C@@]2(C)[C@]12Cc1c(c(C)c(C)oc1=O)O2 | 

Row | SMILES | IC50 [1] [µM] | inhibition [2] [%] | Activity [3]
12 | C[C@@H]1C[C@@]23C[C@H]4C(C)(C)[C@@]5(C[C@]4(CN2C1=O)N(C)C3=O)C(=O)Nc1c5ccc2c1C=CC(C)(C)O2 | > 300 |  | 
